{"source": "paper PMC4567957", "about": "(Bioorganic & medicinal chemistry letters, 2015)", "key": {"human ferroportin-GFP": {"target": "T1, human ferroportin-GFP (Homo sapiens, UniProt Q9NP59)", "T1 sequence (Q9NP59 1-571)": "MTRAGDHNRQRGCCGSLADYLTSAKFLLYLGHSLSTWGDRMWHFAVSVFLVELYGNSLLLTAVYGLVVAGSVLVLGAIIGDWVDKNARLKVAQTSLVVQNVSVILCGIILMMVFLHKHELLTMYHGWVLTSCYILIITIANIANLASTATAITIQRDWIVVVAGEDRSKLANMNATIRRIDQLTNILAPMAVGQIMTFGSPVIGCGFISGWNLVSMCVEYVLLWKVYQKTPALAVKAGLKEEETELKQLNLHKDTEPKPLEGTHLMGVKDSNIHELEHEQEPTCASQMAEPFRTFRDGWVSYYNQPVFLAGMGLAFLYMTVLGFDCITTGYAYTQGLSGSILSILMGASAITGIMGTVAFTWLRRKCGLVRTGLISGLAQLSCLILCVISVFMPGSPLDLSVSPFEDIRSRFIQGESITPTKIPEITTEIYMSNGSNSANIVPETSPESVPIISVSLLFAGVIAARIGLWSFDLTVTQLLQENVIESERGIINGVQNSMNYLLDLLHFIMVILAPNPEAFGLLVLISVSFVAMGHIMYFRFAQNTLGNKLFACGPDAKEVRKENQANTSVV", "assay": "In vitro ferroportin", "assay_type": "cell-based", "details": "for bioactivity in Fpn degradation assay (in words): result in words, see Table 1; for times less active than mHS5: versus mHS5"}, "[1]": {"assay": "Plasma stability in freshly prepared mouse plasma", "assay_type": "in vitro ADME", "details": "25 μM, 37 °C", "how_it_was_run": "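Test compound, from a 10 mM DMSO stock, spiked into freshly prepared mouse plasma (final 25 μM) and incubated at 37 °C. Aliquots taken at set time points were quenched in DMSO/acetonitrile (1:1) with 0.1% TFA and centrifuged (13000 rpm, 10 min). Supernatants were analysed by triple-quadrupole LC/MS against a peptide internal standard to follow remaining intact peptide over time.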"}, "C57BL/6 mice": {"tested_on": "C57BL/6 mice", "assay_type": "in vivo, mouse", "details": "subcutaneous, 50–200 nmoles, 24h post-injection"}}, "note": "Entries after “also recorded” stand apart in the source; their conditions may differ. Starred links: 1 amine or outer side, 2 acyl side, 3 side chain; linkers in the order of their positions; H or OH if unused. Positions of bridges follow the written chain, without caps; N, C: chain ends. Non-standard residues stand in square brackets, D forms with d. Residues, ends and D or L forms follow the SMILES beside them. *: point of attachment. CH2CONHCH2CH2NHCOCH2 = O=C(C[*:1])NCCNC(=O)C[*:2]; Propanoyl(3,3-Ph2) = O=C(CC(c1ccccc1)c1ccccc1)*; Pyridine(2,6-diCH2) = c1cc(C[*:1])nc(C[*:2])c1; X2 = O=C(CC(c1ccccc1)(c1ccccc1)c1ccccc1)*; Dip = N[C@H](C(=O)O)C(c1ccccc1)c1ccccc1; X1 = CCCCCCCCCCCCCCCC(=O)NCCOCCOCCN*; mXylylene = c1cc(C[*:1])cc(C[*:2])c1; oXylylene = c1ccc(C[*:2])c(C[*:1])c1; NH(CH2CH2O)2CH2CH2NH2 = NCCOCCOCCN*; pXylylene = c1cc(C[*:2])ccc1C[*:1]; Mpa = O=C(O)CCS", "data": [{"smiles": "CC(=O)N[C@@H](CS)C(=O)N[C@@H](Cc1ccccc1)C(=O)N1CCC[C@H]1C(=O)N[C@@H](CCCNC(=N)N)C(=O)N[C@@H](CS)C(=O)N[C@@H](CCCNC(=N)N)C(=O)N[C@@H](Cc1ccccc1)C(=O)N[C@@H](CS)C(N)=O", "note": "[mHS1] (Ac-CFPRCRFC-NH2; N-terminus and C-terminus assumed)", "values": [{"measurement": "EC50", "setting": "human ferroportin-GFP", "value": "> 600", "unit": "nM"}, {"measurement": "time within which degraded in plasma", "setting": "[1]", "value": "≤ 6", "unit": "h"}]}, {"smiles": "CC(=O)N[C@H]1CSCC(=O)NCCNC(=O)CSC[C@@H](C(N)=O)NC(=O)[C@H](Cc2ccccc2)NC(=O)[C@H](CCCNC(=N)N)NC(=O)[C@H](CS)NC(=O)[C@H](CCCNC(=N)N)NC(=O)[C@@H]2CCCN2C(=O)[C@H](Cc2ccccc2)NC1=O", "note": "[mHS2] (Ac-CFPRCRFC-NH2; linker 1-8 via CH2CONHCH2CH2NHCOCH2; N-terminus and C-terminus assumed)", "values": [{"measurement": "bioactivity in Fpn degradation assay (in words)", "setting": "human ferroportin-GFP", "value": "inactive"}]}, {"smiles": "CC(=O)N[C@H]1CSCc2ccc(cc2)CSC[C@@H](C(N)=O)NC(=O)[C@H](Cc2ccccc2)NC(=O)[C@H](CCCNC(=N)N)NC(=O)[C@H](CS)NC(=O)[C@H](CCCNC(=N)N)NC(=O)[C@@H]2CCCN2C(=O)[C@H](Cc2ccccc2)NC1=O", "note": "[mHS4] (Ac-CFPRCRFC-NH2; linker 1-8 via pXylylene (inferred))", "values": [{"measurement": "times less active than mHS5", "setting": "human ferroportin-GFP", "value": "approximately 2 times"}]}, {"smiles": "CC(=O)N[C@H]1CSCc2ccccc2CSC[C@@H](C(N)=O)NC(=O)[C@H](Cc2ccccc2)NC(=O)[C@H](CCCNC(=N)N)NC(=O)[C@H](CS)NC(=O)[C@H](CCCNC(=N)N)NC(=O)[C@@H]2CCCN2C(=O)[C@H](Cc2ccccc2)NC1=O", "note": "[mHS6] (Ac-CFPRCRFC-NH2; linker 1-8 via oXylylene; N-terminus and C-terminus assumed)", "values": [{"measurement": "times less active than mHS5", "setting": "human ferroportin-GFP", "value": "approximately 2 times"}]}, {"smiles": "CC(=O)N[C@H]1CSCc2cccc(n2)CSC[C@@H](C(N)=O)NC(=O)[C@H](Cc2ccccc2)NC(=O)[C@H](CCCNC(=N)N)NC(=O)[C@H](CS)NC(=O)[C@H](CCCNC(=N)N)NC(=O)[C@@H]2CCCN2C(=O)[C@H](Cc2ccccc2)NC1=O", "note": "[mHS7] (Ac-CFPRCRFC-NH2; linker 1-8 via Pyridine(2,6-diCH2); N-terminus and C-terminus assumed)", "values": [{"measurement": "bioactivity in Fpn degradation assay (in words)", "setting": "human ferroportin-GFP", "value": "inactive"}]}, {"smiles": "CC(=O)N[C@H]1CSCc2cccc(c2)CSC[C@@H](C(N)=O)NC(=O)[C@H](Cc2ccccc2)NC(=O)[C@H](CCCNC(=N)N)NC(=O)[C@H](CS)NC(=O)[C@H](CCCNC(=N)N)NC(=O)[C@@H]2CCCN2C(=O)[C@H](C(c2ccccc2)c2ccccc2)NC1=O", "note": "[mHS15] (Ac-C[Dip]PRCRFC-NH2; linker 1-8 via mXylylene; N-terminus and C-terminus assumed)", "values": [{"measurement": "increase in potency (4Phe→Dpa)", "setting": "human ferroportin-GFP; mHS5 versus mHS15", "value": 5, "unit": "×"}]}, {"smiles": "CCCCCCCCCCCCCCCCNC(=O)CN(CC(N)=O)C(=O)CCCCCNC(=O)[C@@H]1CSCc2cccc(c2)CSC[C@H](NC(C)=O)C(=O)N[C@@H](C(c2ccccc2)c2ccccc2)C(=O)N2CCC[C@H]2C(=O)N[C@@H](CCCNC(=N)N)C(=O)N[C@@H](CS)C(=O)N[C@@H](CCCNC(=N)N)C(=O)N[C@@H](Cc2ccccc2)C(=O)N1", "note": "[mHS17]", "values": [{"measurement": "in vivo activity (decrease in serum iron)", "setting": "C57BL/6 mice", "value": "no desired biological effect; also recorded: no in vivo potency"}]}, {"smiles": "N=C(N)NCCC[C@@H]1NC(=O)[C@@H](NC(=O)CC(c2ccccc2)(c2ccccc2)c2ccccc2)CSCc2cccc(c2)CSC[C@@H](C(N)=O)NC(=O)[C@H](Cc2ccccc2)NC(=O)[C@H](CCCNC(=N)N)NC(=O)[C@H](CS)NC1=O", "note": "[mHS19] (X2-CRCRFC-NH2; linker 1-6 via mXylylene; C-terminus assumed)", "values": [{"measurement": "EC50", "setting": "human ferroportin-GFP", "value": "~100", "unit": "nM"}, {"measurement": "fold less potent than mHS15", "setting": "human ferroportin-GFP; versus mHS15", "value": "approximately 2 ×"}]}, {"smiles": "N=C(N)NCCC[C@@H]1NC(=O)[C@H](CS)NC(=O)[C@H](CCCNC(=N)N)NC(=O)[C@@H]2CCCN2C(=O)[C@H](C(c2ccccc2)c2ccccc2)NC(=O)CCSCc2cccc(c2)CSC[C@@H](C(=O)NCCOCCOCCN)NC(=O)[C@H](Cc2ccccc2)NC1=O", "note": "[mHS23] ([Mpa][Dip]PRCRFC-{NH(CH2CH2O)2CH2CH2NH2}; linker 1-8 via mXylylene (inferred))", "values": [{"measurement": "times more active than mHS22", "setting": "human ferroportin-GFP; versus AcNH-containing mHS22", "value": "approximately 2 times"}]}, {"smiles": "CCCCCCCCCCCCCCCC(=O)NCCOCCOCCNC(=O)[C@@H]1CSCc2cccc(c2)CSC[C@H](NC(=O)CC(c2ccccc2)c2ccccc2)C(=O)N[C@@H](CCCNC(=N)N)C(=O)N[C@@H](CS)C(=O)N[C@@H](CCCNC(=N)N)C(=O)N[C@@H](Cc2ccccc2)C(=O)N1", "note": "[mHS26] ({Propanoyl(3,3-Ph2)}-CRCRFC-X1; linker 1-6 via mXylylene; N-terminus and C-terminus assumed)", "values": [{"measurement": "fold less potent than parental minihepcidin PR73", "setting": "human ferroportin-GFP; ratio of EC50 versus PR73", "value": 12.5, "unit": "×"}, {"measurement": "in vivo activity (decrease in serum iron)", "setting": "C57BL/6 mice", "value": "no desired biological effect; also recorded: no in vivo potency"}, {"measurement": "plasma stability compared with PR73", "setting": "[1]", "value": "slightly more resistant to plasma driven degradation"}]}]}
